Data taken from ChEMBL document CHEMBL4706502, “Synthesis and structure activity relationships of cyanopyridone based anti-tuberculosis agents” (Eur J Med Chem, 2020).
The source made the active and inactive calls. The rule behind the calls is not given here.

Columns and labels:
[1] = system: Mycobacterium tuberculosis; experiment: Antitubercular activity against Mycobacterium tuberculosis H37Rv ATCC 27294 assessed as reduction in microbial growth under 7H9/glucose medium after 1 week by two fold serial dilution method; format: functional; details: H37Rv ATCC 27294, 168 h, time 1 weeks
In short: (§1)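 M. tuberculosis H37Rv grown to OD650nm 0.2-0.3 and diluted 1000-fold; about 1× 10^4 bacteria per well. Compounds taken from DMSO stocks and 2-fold serially diluted, in duplicate. Incubated 37 °C for 1 week, read by inverted mirror. MIC = lowest concentration giving complete growth inhibition. Isoniazid positive control, DMSO negative control. Media: GAST/Fe pH 6.6 or 7H9/glucose/casitone/Tyloxapol.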

[2] = system: Mycobacterium tuberculosis; experiment: Antitubercular activity against Mycobacterium tuberculosis H37Rv ATCC 27294 assessed as reduction in microbial growth under GAST/Fe medium after 1 week by two fold serial dilution method; format: functional; details: H37Rv ATCC 27294, 168 h, time 1 weeks; in short: as §1
[3] = Cytotoxicity against human MRC5 cells assessed as reduction in cell viability after 24 hrs by NRU assay; format: cell-based
[4] = Inhibition of wild-type Mycobacterium tuberculosis thymidylate kinase expressed in Escherichia coli BLi5 competent cells using dTMP as substrate by lactate dehydrogenase, pyruvate kinase and nucleoside diphosphate kinase coupled spectrophotometric method
In short: (§2)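 Purified MtbTMPK in a coupled spectrophotometric assay. Substrates fixed at dTMP 0.05 mM and ATP 0.5 mM. Compounds in DMSO, serially diluted; IC50 calculated, or no inhibition recorded at 0.2 mM.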

[5] = system: Mycobacterium tuberculosis; experiment: Inhibition of wild-type Mycobacterium tuberculosis thymidylate kinase expressed in Escherichia coli BLi5 competent cells at 0.2 mM using dTMP as substrate by lactate dehydrogenase, pyruvate kinase and nucleoside diphosphate kinase coupled spectrophotometric method; in short: as §2
[6] = Selectivity index, ratio of CC50 for human MRC5 cells to ratio of MIC99 for antitubercular activity against Mycobacterium tuberculosis H37Rv ATCC 27294 assessed as reduction in microbial growth under GAST/Fe medium; format: toxicity; details: read-out: Selectivity Index
[7] = Selectivity index, ratio of CC50 for human MRC5 cells to ratio of MIC99 for antitubercular activity against Mycobacterium tuberculosis H37Rv ATCC 27294 assessed as reduction in microbial growth under 7H9/glucose medium; format: toxicity; details: read-out: Selectivity Index

Structure (SMILES) | MIC99 [1] | MIC99 [2] | CC50 at 24 h [3] | IC50 [4] | inhibition [5] | selectivity ratio [6] | selectivity ratio [7]
C[S+]([O-])c1c(-c2cccc(OCc3ccc(Cl)c(Cl)c3)c2)c[nH]c(=O)c1C#N (centres undefined) | 9.4 µM | 9.4 µM | > 64 µM | – | – | – | –
C[S+]([O-])c1c(-c2cccc(OCc3ccccc3[N+](=O)[O-])c2)c[nH]c(=O)c1C#N (centres undefined) | 37 µM | 19 µM | 64 µM | – | – | – | –
C[S+]([O-])c1c(-c2cccc(OCc3cccc(Cl)c3)c2)c[nH]c(=O)c1C#N (centres undefined) | 9.4 µM | 9.4 µM | > 64 µM | – | – | – | –
C[S+]([O-])c1c(-c2cccc(OCc3ccccc3)c2)c[nH]c(=O)c1C#N (centres undefined) | 19 µM | 6.25 µM | 25 µM | – | – | – | –
C[S+]([O-])c1c(-c2ccc(Br)cc2)c[nH]c(=O)c1C#N (centres undefined) | 12.5 µM | 19 µM | > 64 µM | – | – | – | –
C[S+]([O-])c1c(-c2cccc(Oc3ccc(Cl)c(Cl)c3)c2)c[nH]c(=O)c1C#N (centres undefined) | 12.5 µM | 19 µM | 8 µM | – | – | – | –
C[S+]([O-])c1c(-c2cccc(Oc3ccc(Cl)cc3)c2)c[nH]c(=O)c1C#N (centres undefined) | 12.5 µM | 9.5 µM | 24 µM | – | – | – | –
CS(=O)(=O)c1c(-c2ccc(Cl)c(Cl)c2)c[nH]c(=O)c1C(N)=O | – | 19 µM | > 64 µM | – | – | – | –
CS(=O)(=O)c1c(-c2ccc(C(F)(F)F)cc2)c[nH]c(=O)c1C#N | > 50 µM | > 50 µM | > 64 µM | – | – | – | –
COc1ccc(-c2c[nH]c(=O)c(C#N)c2[S+](C)[O-])cc1 (centres undefined) | > 100 µM | > 100 µM | > 64 µM | – | – | – | –
C[S+]([O-])c1c(-c2ccccc2Cl)c[nH]c(=O)c1C#N (centres undefined) | 12.5 µM | 37 µM | > 64 µM | – | – | – | –
CS(=O)(=O)c1c(-c2cccc(Cl)c2)c[nH]c(=O)c1C#N | > 50 µM | > 50 µM | > 64 µM | – | – | – | –
C[S+]([O-])c1c(-c2ccc(Cl)c(Cl)c2)c[nH]c(=O)c1C(N)=O (centres undefined) | 50 µM | ≥ 50 µM | 16 µM | – | – | – | –
CSc1c(-c2ccccc2)c[nH]c(=O)c1C#N | 100 µM | ≥ 100 µM | 64 µM | 206 µM | – | – | –
C[S+]([O-])c1c(-c2ccc(Oc3ccccc3)cc2)c[nH]c(=O)c1C#N (centres undefined) | 25 µM | 3.13 µM | > 64 µM | – | inactive | – | –
C[S+]([O-])c1c(-c2ccccc2)c[nH]c(=O)c1C#N (centres undefined) | 25 µM | 37 µM | > 64 µM | – | inactive | – | –
Cc1ccc(Oc2cccc(-c3c[nH]c(=O)c(C#N)c3[S+](C)[O-])c2)cc1 (centres undefined) | 25 µM | 6.25 µM | 30 µM | – | – | – | –
C[S+]([O-])c1c(-c2ccc(Oc3ccc(Cl)c(Cl)c3)cc2)c[nH]c(=O)c1C#N (centres undefined) | 9.4 µM | 19 µM | 28 µM | – | – | – | –

Structure (SMILES) | MIC99 [1] | MIC99 [2] | CC50 at 24 h [3] | IC50 [4] | inhibition [5] | selectivity ratio [6] | selectivity ratio [7]
NNC(=O)c1ccncc1 [ISONIAZID] | 0.15 µM | 0.2 µM | – | – | – | – | –
C[S+]([O-])c1c(-c2ccc(-c3ccccc3)cc2)c[nH]c(=O)c1C#N (centres undefined) | 1.2 µM | 2.3 µM | > 64 µM | – | – | 27.8 | 50
C[S+]([O-])c1c(-c2ccc(Cl)cc2)c[nH]c(=O)c1C#N (centres undefined) | 19 µM | 25 µM | > 64 µM | – | – | – | –
C[S+]([O-])c1c(-c2ccc(C(F)(F)F)cc2)c[nH]c(=O)c1C#N (centres undefined) | 37 µM | 19 µM | > 64 µM | – | – | – | –
COc1ccc(Oc2cccc(-c3c[nH]c(=O)c(C#N)c3[S+](C)[O-])c2)cc1 (centres undefined) | 25 µM | 6.25 µM | 30 µM | – | – | – | –
C[S+]([O-])c1c(-c2cccc(OCc3ccccc3Cl)c2)c[nH]c(=O)c1C#N (centres undefined) | 9.4 µM | 4.7 µM | 25 µM | – | – | – | –
C[S+]([O-])c1c(-c2ccc(OCc3ccccc3)cc2)c[nH]c(=O)c1C#N (centres undefined) | 9.4 µM | 4.7 µM | 25 µM | – | – | – | –
CS(=O)(=O)c1c(-c2ccccc2Cl)c[nH]c(=O)c1C#N | 37 µM | > 50 µM | > 64 µM | – | – | – | –
C[S+]([O-])c1c(-c2ccc(Cl)c(Cl)c2)c[nH]c(=O)c1C#N (centres undefined) | 19 µM | 12.5 µM | > 64 µM | – | – | – | –
COc1ccc(Oc2ccc(-c3c[nH]c(=O)c(C#N)c3[S+](C)[O-])cc2)cc1 (centres undefined) | 19 µM | 9.4 µM | 23 µM | – | – | – | –
C[S+]([O-])c1c(-c2cccc(OCc3ccc(Cl)cc3)c2)c[nH]c(=O)c1C#N (centres undefined) | 9.4 µM | 9.4 µM | 31 µM | – | – | – | –
C[S+]([O-])c1c(-c2ccc(Oc3ccc(Cl)cc3)cc2)c[nH]c(=O)c1C#N (centres undefined) | 9.4 µM | 9.4 µM | 25 µM | – | – | – | –
C[S+]([O-])c1c(-c2ccccc2Oc2ccccc2)c[nH]c(=O)c1C#N (centres undefined) | 50 µM | 9.4 µM | 30 µM | – | inactive | – | –
C[S+]([O-])c1c(-c2cccc(Oc3ccccc3)c2)c[nH]c(=O)c1C#N (centres undefined) | 37 µM | – | 32 µM | – | inactive | – | –
Cc1ccc(Oc2ccc(-c3c[nH]c(=O)c(C#N)c3[S+](C)[O-])cc2)cc1 (centres undefined) | 9.4 µM | 4.7 µM | 28 µM | – | – | – | –
C[S+]([O-])c1cc(-c2cccc(Br)c2)[nH]c(=O)c1C#N (centres undefined) | 19 µM | 19 µM | – | 28 µM | – | – | –
C[S+]([O-])c1c(-c2cccc(Cl)c2)c[nH]c(=O)c1C#N (centres undefined) | 19 µM | 37 µM | > 64 µM | – | – | – | –
